Data reported in ChEMBL document CHEMBL5303300, “EUbOPEN Chemogenomics Library - Multiplex” (2023).
Several values for one entry are separate records, joined by “and”; a condition that tells them apart may be missing. Identical values can stand only once.

Tested on: Fibroblast
Experiment: Multiplex assay against human fibroblast
Assay type: toxicity, cell-based
Conditions: number of replicates 2
Method in brief: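 Compound was added to live cells that had been stained at seeding with Hoechst33342, BioTracker Green Microtubule Cytoskeleton Dye, MitoTracker Red and Annexin V Alexa Fluor 680, and imaging followed on a CQ1 microscope at 37°C and 5% CO2. CellPathfinder machine-learning gating divided cells into Hoechst high-intensity objects or normal cells, normal cells into healthy, pyknosed or fragmented nuclei, and pyknosed cells into mitotic or apoptotic. Tubulin, mitochondrial-mass and membrane-permeability phenotypes are per cents of healthy-nucleus cells.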

[1] = 12 h, 1 µM, compound concentration 1 uM
[2] = 12 h, 10 µM, compound concentration 10 uM
[3] = 24 h, 1 µM, compound concentration 1 uM
[4] = 24 h, 10 µM, compound concentration 10 uM
[5] = 48 h, 1 µM, compound concentration 1 uM
[6] = 48 h, 10 µM, compound concentration 10 uM

COc1ccc(CC[C@@H](OC(=O)[C@@H]2CCCCN2C(=O)[C@H](c2cc(OC)c(OC)c(OC)c2)C2CCCCC2)c2cccc(OCCN3CCOCC3)c2)cc1OC
Population Apoptotic (%) [1]: 42% and 47%
Population Fragmented Nuclei (%) [1]: 12% and 11%
Population Healthy Nuclei (%) [1]: 65% and 64%
Population Hoechst High Intensity Objects (%) [1]: 0%
Population Membrane Permeable-Phenotype (%) [1]: 20%
Population Mitochondria Different-Phenotype (%) [1]: 7% and 2%
Population Mitotic Cells (%) [1]: 57% and 52%
Population Normal (%) [1]: 100% and 99%
Population Pyknosed Nuclei (%) [1]: 21% and 23%
Population Tubulin-Different-Phenotype (%) [1]: 81% and 69%
Total Cell Count [1]: 227 and 146
Population Apoptotic (%) [2]: 51% and 55%
Population Fragmented Nuclei (%) [2]: 14% and 19%
Population Healthy Nuclei (%) [2]: 60% and 59%
Population Hoechst High Intensity Objects (%) [2]: 0%
Population Membrane Permeable-Phenotype (%) [2]: 25% and 21%
Population Mitochondria Different-Phenotype (%) [2]: 14% and 11%
Population Mitotic Cells (%) [2]: 48% and 44%
Population Normal (%) [2]: 99% and 100%
Population Pyknosed Nuclei (%) [2]: 24% and 20%
Population Tubulin-Different-Phenotype (%) [2]: 89% and 84%
Total Cell Count [2]: 188 and 273
Population Apoptotic (%) [3]: 50% and 59%
Population Fragmented Nuclei (%) [3]: 7% and 20%
Population Healthy Nuclei (%) [3]: 67% and 51%
Population Hoechst High Intensity Objects (%) [3]: 0%
Population Membrane Permeable-Phenotype (%) [3]: 10% and 9%
Population Mitochondria Different-Phenotype (%) [3]: 14%
Population Mitotic Cells (%) [3]: 50% and 40%
Population Normal (%) [3]: 99% and 100%
Population Pyknosed Nuclei (%) [3]: 24% and 28%
Population Tubulin-Different-Phenotype (%) [3]: 74% and 65%
Total Cell Count [3]: 207 and 148
Population Apoptotic (%) [4]: 66% and 71%
Population Fragmented Nuclei (%) [4]: 14% and 20%
Population Healthy Nuclei (%) [4]: 59% and 56%
Population Hoechst High Intensity Objects (%) [4]: 0%
Population Membrane Permeable-Phenotype (%) [4]: 15% and 6%
Population Mitochondria Different-Phenotype (%) [4]: 24% and 45%
Population Mitotic Cells (%) [4]: 33% and 28%
Population Normal (%) [4]: 99%
Population Pyknosed Nuclei (%) [4]: 26% and 22%
Population Tubulin-Different-Phenotype (%) [4]: 86% and 89%
Total Cell Count [4]: 193 and 253
Population Apoptotic (%) [5]: 71% and 82%
Population Fragmented Nuclei (%) [5]: 6% and 14%
Population Healthy Nuclei (%) [5]: 77% and 66%
Population Hoechst High Intensity Objects (%) [5]: 0%
Population Membrane Permeable-Phenotype (%) [5]: 8% and 17%
Population Mitochondria Different-Phenotype (%) [5]: 3% and 10%
Population Mitotic Cells (%) [5]: 28% and 17%
Population Normal (%) [5]: 100% and 99%
Population Pyknosed Nuclei (%) [5]: 16% and 18%
Population Tubulin-Different-Phenotype (%) [5]: 61% and 51%
Total Cell Count [5]: 199 and 150
Population Apoptotic (%) [6]: 85% and 80%
Population Fragmented Nuclei (%) [6]: 22% and 29%
Population Healthy Nuclei (%) [6]: 59% and 55%
Population Hoechst High Intensity Objects (%) [6]: 1% and 0%
Population Membrane Permeable-Phenotype (%) [6]: 20% and 8%
Population Mitochondria Different-Phenotype (%) [6]: 27% and 30%
Population Mitotic Cells (%) [6]: 14% and 20%
Population Normal (%) [6]: 98% and 99%
Population Pyknosed Nuclei (%) [6]: 17% and 15%
Population Tubulin-Different-Phenotype (%) [6]: 91%
Total Cell Count [6]: 195 and 265

Cl.Clc1ccc2nsnc2c1NC1=NCCN1 [TIZANIDINE HYDROCHLORIDE]
Population Apoptotic (%) [1]: 50% and 48%
Population Fragmented Nuclei (%) [1]: 10%
Population Healthy Nuclei (%) [1]: 62%
Population Hoechst High Intensity Objects (%) [1]: 0%
Population Membrane Permeable-Phenotype (%) [1]: 4% and 7%
Population Mitochondria Different-Phenotype (%) [1]: 0%
Population Mitotic Cells (%) [1]: 49% and 51%
Population Normal (%) [1]: 100%
Population Pyknosed Nuclei (%) [1]: 26% and 27%
Population Tubulin-Different-Phenotype (%) [1]: 10% and 5%
Total Cell Count [1]: 192 and 172
Population Apoptotic (%) [2]: 36%
Population Fragmented Nuclei (%) [2]: 16% and 15%
Population Healthy Nuclei (%) [2]: 68% and 70%
Population Hoechst High Intensity Objects (%) [2]: 0%
Population Membrane Permeable-Phenotype (%) [2]: 5% and 3%
Population Mitochondria Different-Phenotype (%) [2]: 3% and 1%
Population Mitotic Cells (%) [2]: 63%
Population Normal (%) [2]: 100%
Population Pyknosed Nuclei (%) [2]: 15% and 13%
Population Tubulin-Different-Phenotype (%) [2]: 14% and 8%
Total Cell Count [2]: 194 and 264
Population Apoptotic (%) [3]: 67% and 56%
Population Fragmented Nuclei (%) [3]: 9% and 13%
Population Healthy Nuclei (%) [3]: 60% and 57%
Population Hoechst High Intensity Objects (%) [3]: 0%
Population Membrane Permeable-Phenotype (%) [3]: 6%
Population Mitochondria Different-Phenotype (%) [3]: 1% and 0%
Population Mitotic Cells (%) [3]: 32% and 44%
Population Normal (%) [3]: 100%
Population Pyknosed Nuclei (%) [3]: 29% and 28%
Population Tubulin-Different-Phenotype (%) [3]: 14% and 8%
Total Cell Count [3]: 176 and 173
Population Apoptotic (%) [4]: 71% and 45%
Population Fragmented Nuclei (%) [4]: 12% and 14%
Population Healthy Nuclei (%) [4]: 71% and 72%
Population Hoechst High Intensity Objects (%) [4]: 0%
Population Membrane Permeable-Phenotype (%) [4]: 6% and 4%
Population Mitochondria Different-Phenotype (%) [4]: 3% and 1%
Population Mitotic Cells (%) [4]: 28% and 54%
Population Normal (%) [4]: 100% and 99%
Population Pyknosed Nuclei (%) [4]: 15% and 12%
Population Tubulin-Different-Phenotype (%) [4]: 12% and 8%
Total Cell Count [4]: 182 and 271
Population Apoptotic (%) [5]: 68% and 59%
Population Fragmented Nuclei (%) [5]: 11% and 15%
Population Healthy Nuclei (%) [5]: 71% and 63%
Population Hoechst High Intensity Objects (%) [5]: 0%
Population Membrane Permeable-Phenotype (%) [5]: 6% and 11%
Population Mitochondria Different-Phenotype (%) [5]: 0%
Population Mitotic Cells (%) [5]: 31% and 40%
Population Normal (%) [5]: 100% and 99%
Population Pyknosed Nuclei (%) [5]: 17% and 20%
Population Tubulin-Different-Phenotype (%) [5]: 12% and 3%
Total Cell Count [5]: 186 and 203
Population Apoptotic (%) [6]: 72% and 60%
Population Fragmented Nuclei (%) [6]: 13% and 12%
Population Healthy Nuclei (%) [6]: 70% and 78%
Population Hoechst High Intensity Objects (%) [6]: 0%
Population Membrane Permeable-Phenotype (%) [6]: 5% and 2%
Population Mitochondria Different-Phenotype (%) [6]: 0%
Population Mitotic Cells (%) [6]: 27% and 39%
Population Normal (%) [6]: 100% and 99%
Population Pyknosed Nuclei (%) [6]: 15% and 8%
Population Tubulin-Different-Phenotype (%) [6]: 8% and 2%
Total Cell Count [6]: 193 and 260
